SIRT5 inh: blocks human SIRT5 desuccinylation of peptide. hit rate 1.1% among 330,000. Purified SirT5, succinyl-peptide AMC, trypsin-coupled fluorescence. inhibition, % at 15 µM. AID 652115; in the data active means inhibition above about 15%
Target sequence (Q9NXA8 whole entry, looked up): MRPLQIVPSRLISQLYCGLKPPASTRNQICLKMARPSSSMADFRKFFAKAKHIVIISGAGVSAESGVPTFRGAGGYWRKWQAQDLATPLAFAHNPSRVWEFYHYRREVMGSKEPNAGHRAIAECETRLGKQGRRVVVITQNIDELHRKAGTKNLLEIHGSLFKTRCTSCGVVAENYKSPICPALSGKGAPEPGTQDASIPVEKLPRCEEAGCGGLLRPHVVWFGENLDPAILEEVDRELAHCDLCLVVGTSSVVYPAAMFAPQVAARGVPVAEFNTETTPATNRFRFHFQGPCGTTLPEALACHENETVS
S100A4 MyoIIA: S100A4-myosin IIA interaction inhibition | P26447 | S100A4/TAMRA-MyoIIA peptide fluorescence polarization | inhibition, % at 10.7 µM | hit rate 0.14% among 360,000;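 active means mean inhibition of at least 70% across replicates, with every replicate also reaching that level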
Target sequence (P26447 whole entry, looked up): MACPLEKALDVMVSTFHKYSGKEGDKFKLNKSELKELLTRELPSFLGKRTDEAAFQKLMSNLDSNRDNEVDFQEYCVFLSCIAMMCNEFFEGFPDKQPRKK
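Assay system: human S100A4 monomer with TAMRA-labelled myosin IIA peptide / Buffer or medium: Calcium-containing HEPES buffer, pH 7.2 / Reagent: TAMRA-labelled myosin IIA heavy-chain peptide probe, 5 nM / Compound: one dose per compound / Timing: polarization read 5 min after assay mix addition, stable 5–60 min / Benchmarks: neutral control DMSO, positive control TFP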
ERp5 inh: ERp5 (human) disulfide isomerase inhibition. ERp5 insulin aggregation, absorbance 650 nm, 90 min. inhibition, % at 9.99 µM. hit rate 0.05% among 350,000. AID 651711;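 active means mean replicate inhibition above about 25%, with every replicate also reaching it, limit read from the data, passing the limit was not always enough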
PDI turbidity: PDI (human) enzyme inhibition; P07237; hit rate 0.052% among 350,000; PDI insulin aggregation turbidity, A650, 90 min; inhibition, % at 10 µM;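 active means mean inhibition across replicates of 30% or more, whatever share of single replicates reach that level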
INS-1E GSIS act: GLuc luminescence reporter in INS-1E cells, primary screen for activators of glucose-dependent secretion of insulin; INS-1E GLuc reporter insulin secretion, 2-3 h; hit rate 0.61% among 370,000; activation, % at 16.6 µM;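 active means lowest replicate activation of at least 40%, so every replicate reaches that level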;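 further: 0% = median of neutral control wells and 100% = median of IBMX positive control wells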
* = called active by the depositor; . = not tested or not shown; ! = not confirmed by another sample. Rows were chosen to be rich in hits. Some 1.5% of all compounds tested hit in one or more screens of this group.

SMILES | SIRT5 inh | S100A4 MyoIIA | ERp5 inh | PDI turbidity | INS-1E GSIS act
C[C@@H]1CN([C@H](C)CO)C(=O)c2cc(NC(=O)CCN3CCOCC3)ccc2O[C@@H]1CN(C)C | -3 | 14 | 1 | . | 5
C[C@@H]1CN([C@H](C)CO)C(=O)c2cc(-c3ccccc3)cnc2O[C@@H]1CN(C)C(=O)c1ccccc1F | -3 | 14 | 5 | . | -1
C[C@@H]1CN([C@@H](C)CO)C(=O)c2cc(-c3ccc(C#N)cc3)cnc2O[C@@H]1CN(C)CC1CCOCC1 | 38* | 4 | -3 | . | 9
CN(Cc1ccccc1)C(c1ccnc2ccccc12)c1nnnn1-c1ccc2c(c1)OCCO2 (stereo not drawn) | 39* | -7 | 1 | . | -1
COCC#Cc1ccc2c(c1)O[C@H](CN(C)Cc1ccccc1)[C@@H](C)CN([C@@H](C)CO)S2(=O)=O | -1 | -14 | 5 | . | -31
CCN(c1ccccc1)S(=O)(=O)c1nnc(NC(=O)C(C)(C)C)s1 | 30* | 0 | -1 | 9 | -12
CCN1[C@H](C(=O)N(C)C)[C@@H](CO)[C@@H]2Cn3c(ccc(-c4cccc(OC)c4)c3=O)[C@@H]21 | -2 | 4 | 2 | . | 5
CCCCCCCNC(=O)C1(CC2CC(c3ccccc3)=NO2)CCN(C(=O)c2ccccc2)CC1 (stereo not drawn) | 3 | -2 | 5 | -3 | .
CS(=O)(=O)c1nc(S(=O)(=O)c2ccc(Cl)cc2)c(N2CCCCCC2)s1 | 3 | 0 | 1 | -4 | 47*
COc1ccccc1CNC(=O)COC(=O)c1cc(C)nc2ccccc12 | -3 | -13 | -2 | -9 | 48*
O=C(c1cccs1)N(Cc1ccc(Cl)cc1)C1CCS(=O)(=O)C1 (stereo not drawn) | 0 | 3 | -2 | 4 | 48*
C[C@H](CO)N1C[C@H](C)[C@H](CN(C)Cc2ccc(C(F)(F)F)cc2)Oc2c(cccc2N(C)C)C1=O | -1 | -10 | 8 | . | -2
CN(C)c1ccc2c(c1)[C@@H]1C[C@@H](CC(=O)NCc3ccc4c(c3)OCO4)O[C@@H](CO)[C@@H]1O2 | -1 | -8 | 3 | . | 13
Nc1c(Cl)cc(-c2csc(N3CCCC3c3nc4cc(Cl)c(N5CCCCC5)cc4n3CCCO)n2)cc1Cl (stereo not drawn) | 15* | -8 | 0 | -1 | .
O=C(C[C@H]1C[C@@H]2c3cc(NC(=O)C4CCC4)ccc3O[C@@H]2[C@@H](CO)O1)NCC1CC1 | 2 | 3 | -3 | . | 1
O=C(O)CCCCCn1c(SCC(=O)c2ccc(O)c(O)c2)nc2ccsc2c1=O | . | . | . | 32* | 21
CCCNC(=O)N1CC2(CN(S(=O)(=O)CC)C2)c2c([nH]c3cc(OC)ccc23)[C@@H]1CO | . | 3 | 3 | . | -2
COc1cc(-c2ccc(Nc3ccccc3C(=O)O)c(OC)c2)ccc1Nc1ccccc1C(=O)O | 30* | -3 | -4 | -2 | -2
CC1(C)CC(=O)c2cnc(N)nc2C1 | . | . | . | -3 | .
COCC(=O)N1CC[C@H]2[C@H](CO)Nc3ccc(C#Cc4ccc(OC)cc4)cc3[C@H]21 | 15* | -2 | 2 | . | -8
O=C(/C=C\c1cn(-c2ccccc2)nc1-c1ccccc1)Nc1nccs1 | . | . | . | -8 | 47*
CC=Cc1ccc2n(c1=O)C[C@@H]1[C@@H](CO)[C@H](C(=O)NCCc3ccccc3)N(CCC)[C@H]21 (mixture of isomers) | -4 | -57 | 12 | . | -4
C[C@@H](NC(=O)C[C@H]1C=C[C@H](NC(=O)C2CC2)[C@@H](CO)O1)c1ccccc1 | 17* | 7 | 9 | . | -3
C/C=C/c1ccc(C2[C@H]3CNC[C@@H]2N3S(=O)(=O)c2ccccc2C)cc1 (stereo partly drawn) | 2 | 101*! | -1 | . | -4
COc1ccc(S(=O)(=O)Nc2ccc3c(c2)C(=O)N([C@H](C)CO)C[C@H](C)[C@H](CN(C)C(=O)Nc2ccc(F)cc2)O3)cc1 | 12 | 10 | -4 | . | -2
SMILES | SIRT5 inh | S100A4 MyoIIA | ERp5 inh | PDI turbidity | INS-1E GSIS act
C[C@H]1CN([C@@H](C)CO)C(=O)c2cccc(NC(=O)c3ccc(-c4nccs4)cc3)c2O[C@H]1CN(C)S(=O)(=O)c1ccc(F)cc1 | -2 | 3 | 2 | . | -9
O=c1oc2ccccc2c(Nc2ccccc2O)c1[N+](=O)[O-] | 17* | -6 | 1 | 0 | 1
CCC(C(=O)N1CCOCC1)n1nc(C)c2sc3ccccc3c2c1=O (stereo not drawn) | 30* | 0 | 9 | 1 | 20
COc1ccc(CCNC(=O)CCCc2ccccc2)cc1OC | 1 | -2 | 2 | -2 | 55*
C#Cc1cccc(-n2nnc(C(=O)OC)c2-c2ccccc2)c1 | -3 | 1 | 2 | 2 | 40*
Cc1cc(C)c(NC(=O)CSc2nc3ncc(Br)cc3[nH]2)c(C)c1 | 19* | -5 | -1 | 7 | 8
Cc1ccccc1S(=O)(=O)N1CC[C@@H]2[C@H](CO)Nc3ccc(-c4cccc(F)c4)cc3[C@@H]21 | . | . | -4 | . | 6
C[C@H]1CN([C@@H](C)CO)C(=O)c2cc(NC(=O)CCCN(C)C)ccc2O[C@@H]1CN(C)C(=O)NC1CCCCC1 | -6 | 11 | -7 | . | -4
Cc1noc(C)c1S(=O)(=O)N(C)C[C@H]1OCCCC[C@H](C)Oc2ccc(NS(C)(=O)=O)cc2C(=O)N([C@H](C)CO)C[C@@H]1C | 0 | -4 | 0 | . | 12
O=C(Nc1ccc2c(c1)[C@H]1C[C@H](CC(=O)N3CCc4ccccc4C3)O[C@H](CO)[C@H]1O2)Nc1ccccc1F | 15* | -5 | 1 | . | 1
CN1CCN(C(=O)C[C@@H]2C[C@@H]3c4cc(NC(=O)Nc5ccc(F)cc5)ccc4O[C@@H]3[C@H](CO)O2)CC1 | 2 | 1 | 3 | . | 9
CCN(CC)CCNC(=S)Nc1ccc2nc(N3CCN(CC)CC3)cc(C)c2c1 | -3 | -12 | 0 | -6 | 48*
Cc1c(C(=O)c2ccc(N(C)C)cc2)c2ccccn2c1CCC#N | 112* | -4 | 4 | -5 | 2
COc1ccc(-c2ccc(/C=C3/C(=N)N4C=CSC4=NC3=O)o2)c([N+](=O)[O-])c1 | . | . | . | -4 | 158*
C[C@@H]1CN([C@H](C)CO)C(=O)Cc2cc(NC(=O)CCC(F)(F)F)ccc2O[C@H]1CN(C)Cc1ccc(Cl)c(Cl)c1 | 2 | 5 | 1 | . | -33
Cc1ccc(S(=O)(=O)Nc2ccc3c(c2)C(=O)N([C@@H](C)CO)C[C@H](C)[C@@H](CN(C)C(=O)Nc2cccc4ccccc24)OCCCC[C@H](C)O3)cc1 | 16* | -3 | -8 | . | 25
N#CCCn1nnc2ccccc21 | . | . | . | -4 | 7
C[C@@H]1CN([C@H](C)CO)C(=O)c2cccc(NS(=O)(=O)c3ccccc3)c2O[C@H]1CN(C)S(=O)(=O)c1cn(C)cn1 | -1 | -5 | 14 | . | 12
CN(C)C(=O)C[C@@H]1CC[C@H]2[C@@H](COC[C@@H](O)CN2C(=O)c2ccncc2)O1 | . | . | . | . | 4
C[C@@H]1CN([C@@H](C)CO)S(=O)(=O)c2ccc(C#CC3CC3)cc2O[C@@H]1CN(C)C(=O)c1cccc(F)c1 | 23* | 0 | -5 | . | -17
CCCCN(CC)CCNC(=O)c1cc2c(-c3ccc(Cl)cc3)nn(C)c2s1 | -25 | -12 | 0 | 9 | 67*
Cc1cccc(C)c1-n1nnnc1C1(C)CCC(=O)N1Cc1cccs1 (stereo not drawn) | -6 | -8 | -2 | . | 53*
